According to ChEMBL document CHEMBL1122066, “Arylhydroxamic acid N,O-acyltransferase substrates. Acetyl transfer and electrophile generating activity of N-hydroxy-N-(4-alkyl-, 4-alkenyl-, and 4-cyclohexylphenyl)acetamides” (J Med Chem, 1982):

Legend:
Cricetinae gen. sp. [1] = experiment: Aminoazobenzene transacetylation inhibition by partially purified hepatic enzyme using iodo acetamide as inhibitor (1.0 mM) in hamster; conditions: at 1 mM
Cricetinae gen. sp. [2] = experiment: Aminoazobenzene transacetylation inhibition by partially purified hepatic enzyme using N-ethyl maleimide as inhibitor (1.0 mM) in hamster; assay type: functional; conditions: Cricetulus griseus
Outline: (§1)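 Rat or hamster liver cytosol (105000g supernatant), partially purified by ammonium sulfate fractionation, was incubated 5 min with the sulfhydryl reagent (1.0 mM). AAB transacetylation was then run in pH 7.0 pyrophosphate/1 mM DTT at 37 °C with hydroxamic acid donor (1.0 mM final) and AAB (0.15 mM final). It was stopped with TCA/EtOH and read at 497 nm. Values are % inhibition, means of 2–3 triplicate experiments.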

Cricetinae gen. sp. [3] = experiment: Aminoazobenzene transacetylation inhibition by partially purified hepatic enzyme using 4-chloro mercuri benzenesulfonate as inhibitor (1.0 mM) in hamster; assay type: functional; conditions: Cricetulus griseus
Outline: as §1

Rattus norvegicus [4] = species: Rattus norvegicus; experiment: Tested for its arylhydroxamic acid N,O-Acyltransferase (AHAT) catalyzed transacetylation of aminoazobenzene with partially purified hepatic enzyme in rat; assay type: functional
Outline: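 Rat liver AHAT came from 105000g cytosol, partially purified 2- to 3-fold by ammonium sulfate. It was assayed at 1.0 mg/mL protein in pH 7.0 pyrophosphate/1 mM DTT/KCl with hydroxamic acid (1.0 mM) and AAB (0.15 mM) for 5 min at 37 °C in air. The reaction was stopped with TCA/EtOH and read at 497 nm, with a heat-denatured enzyme control. Rates are mean ± SE, N = 3–4, run in triplicate.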

[5] = test system: arylhydroxamic acid N,O-acyltransferase (Mesocricetus auratus); experiment: Tested for its arylhydroxamic acid N,O-Acyltransferase (AHAT) catalyzed transacetylation of aminoazobenzene with partially purified hepatic enzyme in hamster; design: Rate: unit not given here
[6] = test system: arylhydroxamic acid N,O-acyltransferase (Mesocricetus auratus); experiment: Tested for its arylhydroxamic acid N,O-Acyltransferase (AHAT) catalyzed transacetylation of aminoazobenzene with hamster hepatic enzyme after dialysis
[7] = test system: arylhydroxamic acid N,O-acyltransferase (Mesocricetus auratus); experiment: Tested for its arylhydroxamic acid N,O-Acyltransferase (AHAT) catalyzed transacetylation of aminoazobenzene with hamster hepatic enzyme before dialysis
Rattus norvegicus [8] = species: Rattus norvegicus; experiment: Aminoazobenzene transacetylation inhibition by partially purified hepatic enzyme using N-ethyl maleimide as inhibitor (1.0 mM) in rat; assay type: functional
Outline: as §1

Rattus norvegicus [9] = species: Rattus norvegicus; experiment: Aminoazobenzene transacetylation inhibition by partially purified hepatic enzyme using iodo acetamide as inhibitor (1.0 mM) in rat; assay type: functional
Outline: as §1

Rattus norvegicus [10] = species: Rattus norvegicus; experiment: Aminoazobenzene transacetylation inhibition by partially purified hepatic enzyme using 4-chloro mercuri benzenesulfonate as inhibitor (1.0 mM) in rat; assay type: functional
Outline: as §1

Cricetinae gen. sp. [11] = experiment: Aminoazobenzene transacetylation inhibition by partially purified hepatic enzyme using iodo acetamide as inhibitor (1.0 mM) in hamster; assay type: functional; conditions: Cricetulus griseus
Outline: as §1

Cricetulus griseus = species: Cricetulus griseus; experiment: Tested for its arylhydroxamic acid N,O-Acyltransferase (AHAT) catalyzed transacetylation of aminoazobenzene with hamster hepatic enzyme after dialysis; assay type: functional
Outline: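 Hamster enzyme (partially purified by ammonium sulfate) was preincubated 20 min at 37 °C in air with the hydroxamic acid; controls had ethanol only. It was then dialyzed 6 h at 4 °C against N2-sparged pH 7.0 pyrophosphate/1 mM DTT/2% EtOH with three buffer changes. Portions taken before and after dialysis were assayed with AAB plus the same hydroxamic acid for 5 or 8 min, read at 497 nm. Rates are nmol/mg/min, mean of two triplicate experiments.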

Row | Rate (Rattus norvegicus [4]) [nmol/min/mg] | Rate [5] | SMILES | further results
1 | 3.3 | 6.6 | C=Cc1ccc(N(O)C(C)=O)cc1 | 
2 | 5.7 | 13.1 | CC(=O)N(O)c1ccc(C=C(C)C)cc1 | 
3 | 2.1 | 3.5 | CCc1ccc(N(O)C(C)=O)cc1 | 
4 | 5.9 | 13 | C/C=C/c1ccc(N(O)C(C)=O)cc1 | 
5 | 4.7 | 8.8 | CCCCc1ccc(N(O)C(C)=O)cc1 | 
6 | 5.2 | 13.8 | CCCCCc1ccc(N(O)C(C)=O)cc1 | 
7 | 3.1 | 5.3 | CCCc1ccc(N(O)C(C)=O)cc1 | 
8 | 0.2 | 0.6 | CC(=O)N(O)c1ccccc1 | 
9 | 1.1 | 2.1 | CC(=O)N(O)c1ccc(C)cc1 | 

Row | SMILES | Rate (Rattus norvegicus [4]) [nmol/min/mg] | Rate [5] | further results
10 | CC(=O)N(O)c1ccc(C2CCCCC2)cc1 | 4.7 |  | inhibition (Cricetinae gen. sp. [1]): 100%; inhibition (Cricetinae gen. sp. [2]; at 1 mM): 96%; inhibition (Cricetinae gen. sp. [3]; at 1 mM): 100%; Rate (mg of protein) [5]: 9.4; Rate (mg of protein) [6]: 1.7; Rate (mg of protein) [7]: 3.2; inhibition (Rattus norvegicus [8]; at 1 mM): 100%; inhibition (Rattus norvegicus [9]; at 1 mM): 99%; inhibition (Rattus norvegicus [10]; at 1 mM): 100%
11 | CC(=O)N(O)c1ccc(-c2ccccc2)cc1 | 5.8 | 22.4 | inhibition (Cricetinae gen. sp. [2]): 100%; inhibition (Cricetinae gen. sp. [3]): 100%; inhibition (Cricetinae gen. sp. [11]): 100%; Rate (mg of protein) [7]: 6.3; inhibition (Rattus norvegicus [8]): 92%; inhibition (Rattus norvegicus [9]): 95%; inhibition (Rattus norvegicus [10]): 100%; Rate (mg of protein) (Cricetulus griseus): 6.9
